From the M2OR odorant receptor database
Positions count from the first letter of the chain named.

Legend:
Details in all cases: stereoisomer not certain
[1] = system: OR4D2
Summary of the method: (§1)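 Each receptor–molecule pair is labelled responsive or non-responsive (inactive) according to whether the original authors judged the measured signal statistically different from baseline. The data were taken from the main text and supplementary material of published papers and checked for typos and inconsistencies. Assay methods differed by source, with transient luciferase assays in mammalian cell lines being common.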

[2] = biological target: OR4D5 (Homo sapiens) (UniProt Q8NGN0)
Summary of the method: as §1

[3] = biological target: OR4D6 (Homo sapiens) (UniProt Q8NGJ1)
Summary of the method: as §1

[4] = system: OR4D6
Summary of the method: as §1

[5] = biological target: OR4D9 (Homo sapiens) (UniProt Q8NGE8)
Summary of the method: as §1

[6] = biological target: T1, OR4E2 (Homo sapiens) (UniProt Q8NGC2)
T1 sequence (whole entry): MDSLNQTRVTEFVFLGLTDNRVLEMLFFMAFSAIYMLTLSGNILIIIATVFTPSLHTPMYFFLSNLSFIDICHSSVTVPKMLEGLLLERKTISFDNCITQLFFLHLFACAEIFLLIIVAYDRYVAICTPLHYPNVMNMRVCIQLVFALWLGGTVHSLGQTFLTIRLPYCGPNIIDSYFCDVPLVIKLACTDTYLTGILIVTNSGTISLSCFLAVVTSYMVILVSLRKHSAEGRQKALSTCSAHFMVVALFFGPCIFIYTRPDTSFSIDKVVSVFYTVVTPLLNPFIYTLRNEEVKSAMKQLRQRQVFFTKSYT
Summary of the method: as §1

[7] = system: T2, OR4E2 A119T
T2 sequence (whole entry): T1 sequence (whole entry) with V118M, A119T, Q234R
Summary of the method: as §1

[8] = system: T3, OR4E2
T3 sequence (whole entry): T1 sequence (whole entry) with V118M, Q234R
Summary of the method: as §1

[9] = biological target: T4, OR4F15 (Homo sapiens) (UniProt Q8NGB8)
T4 sequence (whole entry): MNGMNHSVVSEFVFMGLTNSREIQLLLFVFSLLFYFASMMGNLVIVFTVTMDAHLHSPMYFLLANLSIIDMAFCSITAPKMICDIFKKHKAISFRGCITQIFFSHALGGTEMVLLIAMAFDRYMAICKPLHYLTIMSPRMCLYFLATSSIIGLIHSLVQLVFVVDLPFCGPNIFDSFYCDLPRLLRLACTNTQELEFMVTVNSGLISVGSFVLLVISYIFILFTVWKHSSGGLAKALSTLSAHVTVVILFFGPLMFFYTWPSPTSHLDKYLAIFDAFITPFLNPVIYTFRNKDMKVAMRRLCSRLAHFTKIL
Summary of the method: as §1

[10] = biological target: T5, OR4F17 (Homo sapiens) (UniProt Q8NGA8)
T5 sequence (whole entry): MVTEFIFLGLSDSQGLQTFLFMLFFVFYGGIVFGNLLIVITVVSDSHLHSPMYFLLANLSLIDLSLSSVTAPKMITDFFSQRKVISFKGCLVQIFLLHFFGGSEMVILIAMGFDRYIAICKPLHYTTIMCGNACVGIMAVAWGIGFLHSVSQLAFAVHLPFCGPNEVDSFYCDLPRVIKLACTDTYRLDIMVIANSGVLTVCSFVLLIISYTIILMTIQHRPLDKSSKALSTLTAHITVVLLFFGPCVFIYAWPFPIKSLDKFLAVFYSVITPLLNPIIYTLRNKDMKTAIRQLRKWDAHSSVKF
Summary of the method: as §1

[11] = biological target: T6, OR4F21 (Homo sapiens) (UniProt O95013)
T6 sequence (whole entry): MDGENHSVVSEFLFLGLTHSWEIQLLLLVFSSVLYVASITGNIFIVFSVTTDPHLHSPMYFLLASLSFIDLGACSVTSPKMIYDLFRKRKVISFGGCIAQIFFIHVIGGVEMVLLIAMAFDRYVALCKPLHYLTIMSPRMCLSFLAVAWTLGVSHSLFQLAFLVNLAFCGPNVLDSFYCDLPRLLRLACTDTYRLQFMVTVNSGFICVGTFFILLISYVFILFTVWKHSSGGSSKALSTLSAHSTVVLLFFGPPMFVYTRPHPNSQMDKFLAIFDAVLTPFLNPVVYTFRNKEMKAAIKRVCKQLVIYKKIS
Summary of the method: as §1

[12] = biological target: T7, OR4F3 (Homo sapiens) (UniProt Q6IEY1)
T7 sequence (whole entry): T6 sequence (whole entry) with F44L, I107V, K310R
Summary of the method: as §1

[13] = biological target: T8, OR4F4 (Homo sapiens) (UniProt Q96R69)
T8 sequence (whole entry): T5 sequence (whole entry) with G15E, R221C, Q293R
Summary of the method: as §1

[14] = biological target: T9, OR4F5 (Homo sapiens) (UniProt Q8NH21)
T9 sequence (whole entry): T5 sequence (whole entry) with G15E, A141T, P160L
Summary of the method: as §1

[15] = system: T10, OR4F5 T141A Q293R
T10 sequence (whole entry): T5 sequence (whole entry) with G15E, P160L, Q293R
Summary of the method: as §1

[16] = biological target: T11, OR4F6 (Homo sapiens) (UniProt Q8NGB9)
T11 sequence (whole entry): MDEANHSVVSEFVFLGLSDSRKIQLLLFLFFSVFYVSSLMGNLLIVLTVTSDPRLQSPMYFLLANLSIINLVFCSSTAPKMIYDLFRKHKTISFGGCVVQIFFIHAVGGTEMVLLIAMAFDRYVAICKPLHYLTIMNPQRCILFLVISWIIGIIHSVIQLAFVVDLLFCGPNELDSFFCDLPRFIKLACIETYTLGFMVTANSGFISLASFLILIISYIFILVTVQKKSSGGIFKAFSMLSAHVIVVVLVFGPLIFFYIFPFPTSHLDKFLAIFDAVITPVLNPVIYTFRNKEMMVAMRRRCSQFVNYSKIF
Summary of the method: as §1

[17] = biological target: T12, OR4K1 (Homo sapiens) (UniProt Q8NGD4)
T12 sequence (whole entry): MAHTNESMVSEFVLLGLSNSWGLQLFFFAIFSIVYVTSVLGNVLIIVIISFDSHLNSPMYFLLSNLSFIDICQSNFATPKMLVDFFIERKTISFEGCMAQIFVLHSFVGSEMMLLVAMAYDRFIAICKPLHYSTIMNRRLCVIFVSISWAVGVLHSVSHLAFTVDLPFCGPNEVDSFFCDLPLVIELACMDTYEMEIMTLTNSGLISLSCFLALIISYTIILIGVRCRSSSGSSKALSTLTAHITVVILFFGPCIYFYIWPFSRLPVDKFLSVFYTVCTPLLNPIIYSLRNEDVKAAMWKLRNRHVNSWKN
Summary of the method: as §1

[18] = system: OR4F3 R310K
Summary of the method: as §1

[19] = system: OR4F3 V107I
Summary of the method: as §1

[20] = biological target: OR4E1 (Homo sapiens) (UniProt P0C645)
Summary of the method: as §1

Measured: odorant receptor agonist call;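 also: active if original authors judged signal statistically different from baseline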

OR4D2, sequence (as listed by the source): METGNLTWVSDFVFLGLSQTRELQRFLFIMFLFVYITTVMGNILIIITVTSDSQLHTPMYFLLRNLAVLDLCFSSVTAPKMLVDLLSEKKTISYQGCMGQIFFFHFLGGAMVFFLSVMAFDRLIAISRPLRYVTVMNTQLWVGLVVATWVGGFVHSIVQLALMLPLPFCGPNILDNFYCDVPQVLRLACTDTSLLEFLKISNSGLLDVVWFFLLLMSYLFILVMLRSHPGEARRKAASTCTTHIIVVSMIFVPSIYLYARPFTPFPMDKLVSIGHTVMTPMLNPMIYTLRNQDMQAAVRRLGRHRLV
OR4D5 (Homo sapiens), sequence (Q8NGN0 whole entry): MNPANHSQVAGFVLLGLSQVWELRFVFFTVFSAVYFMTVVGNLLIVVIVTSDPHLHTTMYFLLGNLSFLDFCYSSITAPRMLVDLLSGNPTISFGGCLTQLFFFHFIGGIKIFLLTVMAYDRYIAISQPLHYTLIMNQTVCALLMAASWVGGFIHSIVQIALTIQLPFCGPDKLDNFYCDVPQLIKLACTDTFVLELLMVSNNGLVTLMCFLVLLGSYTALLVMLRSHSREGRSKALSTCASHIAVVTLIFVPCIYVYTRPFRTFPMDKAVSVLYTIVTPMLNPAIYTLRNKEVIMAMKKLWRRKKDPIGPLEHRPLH
OR4D6, sequence (as listed by the source): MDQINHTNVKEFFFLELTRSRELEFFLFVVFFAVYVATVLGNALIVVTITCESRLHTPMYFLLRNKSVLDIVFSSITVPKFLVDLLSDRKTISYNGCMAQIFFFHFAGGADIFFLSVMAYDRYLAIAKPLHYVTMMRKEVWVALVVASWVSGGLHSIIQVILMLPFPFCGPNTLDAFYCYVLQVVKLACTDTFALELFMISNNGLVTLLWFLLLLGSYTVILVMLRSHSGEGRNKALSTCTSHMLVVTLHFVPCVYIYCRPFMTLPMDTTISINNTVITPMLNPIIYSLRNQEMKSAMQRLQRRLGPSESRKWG
OR4D6 (Homo sapiens), sequence (Q8NGJ1 whole entry): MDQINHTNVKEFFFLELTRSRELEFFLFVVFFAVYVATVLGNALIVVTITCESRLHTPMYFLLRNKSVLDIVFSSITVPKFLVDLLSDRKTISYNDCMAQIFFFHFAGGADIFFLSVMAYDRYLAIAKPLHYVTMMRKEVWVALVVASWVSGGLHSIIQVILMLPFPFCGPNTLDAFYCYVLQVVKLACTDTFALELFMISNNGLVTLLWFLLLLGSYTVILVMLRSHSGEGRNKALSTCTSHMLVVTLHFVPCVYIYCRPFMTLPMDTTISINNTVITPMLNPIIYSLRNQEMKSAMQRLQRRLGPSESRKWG
OR4D9 (Homo sapiens), sequence (Q8NGE8 whole entry): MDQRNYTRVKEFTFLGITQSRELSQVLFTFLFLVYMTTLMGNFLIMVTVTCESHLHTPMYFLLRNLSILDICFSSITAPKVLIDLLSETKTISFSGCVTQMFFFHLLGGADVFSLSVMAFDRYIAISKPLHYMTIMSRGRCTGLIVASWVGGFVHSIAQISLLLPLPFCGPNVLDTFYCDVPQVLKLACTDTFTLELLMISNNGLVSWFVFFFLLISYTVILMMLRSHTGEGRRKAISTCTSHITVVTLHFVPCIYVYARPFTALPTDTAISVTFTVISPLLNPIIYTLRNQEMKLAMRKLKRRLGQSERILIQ
OR4E1 (Homo sapiens), sequence (P0C645 whole entry): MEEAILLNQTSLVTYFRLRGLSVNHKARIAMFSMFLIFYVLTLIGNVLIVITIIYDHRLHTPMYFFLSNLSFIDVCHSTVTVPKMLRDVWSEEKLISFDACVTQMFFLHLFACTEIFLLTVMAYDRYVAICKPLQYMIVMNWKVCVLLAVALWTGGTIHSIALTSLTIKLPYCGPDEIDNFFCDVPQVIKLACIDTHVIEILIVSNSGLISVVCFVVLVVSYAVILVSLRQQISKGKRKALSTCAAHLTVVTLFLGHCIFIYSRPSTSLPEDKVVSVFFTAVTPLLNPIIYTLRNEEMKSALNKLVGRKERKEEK
OR4F3 V107I, sequence (as listed by the source, stated change not applied): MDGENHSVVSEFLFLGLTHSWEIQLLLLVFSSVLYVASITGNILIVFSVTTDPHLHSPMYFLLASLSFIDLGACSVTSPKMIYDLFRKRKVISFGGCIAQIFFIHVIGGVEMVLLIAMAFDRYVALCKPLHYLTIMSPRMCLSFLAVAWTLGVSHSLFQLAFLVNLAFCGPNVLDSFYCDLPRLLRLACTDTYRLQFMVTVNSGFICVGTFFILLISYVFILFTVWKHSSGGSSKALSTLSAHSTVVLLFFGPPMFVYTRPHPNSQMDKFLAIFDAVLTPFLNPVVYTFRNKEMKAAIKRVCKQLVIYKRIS
OR4F3 R310K, sequence (as listed by the source, stated change not applied): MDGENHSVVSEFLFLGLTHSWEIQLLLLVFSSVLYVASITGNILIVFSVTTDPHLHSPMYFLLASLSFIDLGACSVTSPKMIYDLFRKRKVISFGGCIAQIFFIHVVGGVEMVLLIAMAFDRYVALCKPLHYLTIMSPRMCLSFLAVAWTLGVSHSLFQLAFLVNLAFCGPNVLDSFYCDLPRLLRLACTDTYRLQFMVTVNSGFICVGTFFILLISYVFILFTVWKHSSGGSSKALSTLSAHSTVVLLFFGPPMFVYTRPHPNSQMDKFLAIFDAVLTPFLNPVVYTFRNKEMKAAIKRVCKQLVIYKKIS

Cc1cnc(C)c(C)n1
not listed: [18] | [19] | [20]
inactive: all other assays above

CC(C)=CCCC(C)=CCO
inactive: [8]

CCC1OC(=O)C(O)=C1C (centres undefined)
not listed: [18] | [19] | [20]
inactive: all other assays above

CC(CO)CS (centres undefined)
not listed: [1] | [4] | [7] | [8] | [15] | [18] | [19] | [20]
inactive: all other assays above

CCCCCCC=CCCC=O
not listed: [7] | [20]
inactive: all other assays above

CCCCC(S)C(C)CO (centres undefined)
not listed: [1] | [4] | [7] | [8] | [15] | [18] | [19] | [20]
inactive: all other assays above

CC1=C(O)C(=O)OC1C (centres undefined)
not listed: [18] | [19] | [20]
inactive: all other assays above

CCCC(S)CCOC(C)=O (centres undefined)
not listed: [18] | [19] | [20]
inactive: all other assays above

CC1=C(O)C(=O)C(C)O1 (centres undefined)
not listed: [18] | [19] | [20]
inactive: all other assays above

CC1=NC(C)C(C)S1 (centres undefined)
not listed: [18] | [19] | [20]
inactive: all other assays above

CCC(S)C(C)CO (centres undefined)
not listed: [1] | [4] | [7] | [8] | [15] | [18] | [19] | [20]
inactive: all other assays above

CC(=O)c1c(C)c([N+](=O)[O-])c(C(C)(C)C)c([N+](=O)[O-])c1C
not listed: [1] | [4] | [7] | [8] | [15] | [18] | [19]
inactive: all other assays above

CCCCCC(S)C(C)CO (centres undefined)
not listed: [1] | [4] | [7] | [8] | [15] | [18] | [19] | [20]
inactive: all other assays above

CCC1OC(C)=C(O)C1=O (centres undefined)
not listed: [18] | [19] | [20]
inactive: all other assays above

CCCCCC(=O)C(C)C(C)=O (centres undefined)
not listed: [1] | [4] | [7] | [8] | [15] | [18] | [19] | [20]
inactive: all other assays above

CC1CCCCCCCCCCCCC(=O)C1 (centres undefined)
not listed: [1] | [4] | [7] | [8] | [15] | [18] | [19]
inactive: all other assays above
